For experiment [1], the system named is BaF3. Kind of experiment: Antiproliferative activity against mouse BAF3 cell line transformed with TEL-FGFR3 construct after 48 hrs by luciferase bioluminescent assay. As to conditions: BaF3, 48 h. The class given is functional, cell-based. In short, it runs like this: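 IL-3-independent BaF3 or BaF3 Tel-TK cells were grown in RPMI-1640 with 10% FBS and seeded at 4250 cells/well in 384-well plates. Compound serially diluted in DMSO was pin-transferred, followed by 48 h at 37 °C, 5% CO2. Viability was read by Bright-Glo luciferase luminescence.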

Experiment [2] deals with Cytochrome P450 2C9 (Homo sapiens, UniProt P11712). The experiment in a line: Inhibition of CYP2C9 using MFC as substrate. The class given is ADME. Put shortly:
(§1)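 Human CYP450 inhibition was measured with isoform-specific fluorogenic probe substrates: CEC for 1A2 and 2C19, MFC for 2C9, AMMC for 2D6. Incubation was at 37 °C with an NADPH-regenerating system in 384-well format. Metabolite was quantified by fluorescence, and IC50 was obtained by curve fitting.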

In experiment [3] the target is T1, Cytochrome P450 3A4 (Homo sapiens, UniProt P08684). Kind of experiment: Inhibition of CYP3A4 using BFC as substrate.
T1 sequence (P08684 whole entry): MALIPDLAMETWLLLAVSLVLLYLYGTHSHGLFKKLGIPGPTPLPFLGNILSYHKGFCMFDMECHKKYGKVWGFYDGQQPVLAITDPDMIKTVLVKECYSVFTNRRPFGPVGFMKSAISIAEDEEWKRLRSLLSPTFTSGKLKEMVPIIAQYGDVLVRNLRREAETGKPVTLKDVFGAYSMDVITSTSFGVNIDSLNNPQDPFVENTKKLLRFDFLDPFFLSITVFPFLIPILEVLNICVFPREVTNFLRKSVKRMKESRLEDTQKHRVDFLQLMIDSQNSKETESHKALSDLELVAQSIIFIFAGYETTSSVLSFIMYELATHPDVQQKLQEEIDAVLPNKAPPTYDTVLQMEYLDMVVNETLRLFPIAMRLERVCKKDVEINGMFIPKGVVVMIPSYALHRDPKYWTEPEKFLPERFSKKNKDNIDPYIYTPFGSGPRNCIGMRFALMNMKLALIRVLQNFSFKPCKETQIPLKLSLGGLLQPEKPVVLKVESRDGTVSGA
In experiment [4] the target is Cytochrome P450 2C19 (Homo sapiens, UniProt P33261). The experiment in a line: Inhibition of CYP2C19 using CEC as substrate. Format: ADME. Put shortly:
as §1

Experiment [5] has as its target T2, Cytochrome P450 1A2 (Homo sapiens, UniProt P05177).
T2 sequence (P05177 whole entry): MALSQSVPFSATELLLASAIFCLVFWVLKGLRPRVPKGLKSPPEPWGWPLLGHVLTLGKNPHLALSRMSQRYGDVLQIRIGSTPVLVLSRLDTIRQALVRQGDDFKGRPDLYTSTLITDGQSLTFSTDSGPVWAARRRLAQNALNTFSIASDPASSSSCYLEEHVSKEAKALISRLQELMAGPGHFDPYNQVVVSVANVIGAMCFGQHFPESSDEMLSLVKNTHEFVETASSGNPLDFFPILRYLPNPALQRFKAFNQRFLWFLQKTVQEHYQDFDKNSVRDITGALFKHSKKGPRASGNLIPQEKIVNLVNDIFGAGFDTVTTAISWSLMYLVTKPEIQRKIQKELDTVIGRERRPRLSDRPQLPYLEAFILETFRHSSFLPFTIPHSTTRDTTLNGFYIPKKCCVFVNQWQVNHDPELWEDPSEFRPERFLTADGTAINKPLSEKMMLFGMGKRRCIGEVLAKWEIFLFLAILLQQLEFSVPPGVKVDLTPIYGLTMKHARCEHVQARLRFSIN
Kind of experiment: Inhibition of CYP1A2 using CEC as substrate. Format: ADME. Put shortly: as §1

Experiment [6] deals with Cytochrome P450 2D6 (Homo sapiens, UniProt P10635). Kind of experiment: Inhibition of CYP2D6 using AMMC as substrate. The class given is ADME. Put shortly: as §1
Chain of Cytochrome P450 2D6 (P10635 whole entry): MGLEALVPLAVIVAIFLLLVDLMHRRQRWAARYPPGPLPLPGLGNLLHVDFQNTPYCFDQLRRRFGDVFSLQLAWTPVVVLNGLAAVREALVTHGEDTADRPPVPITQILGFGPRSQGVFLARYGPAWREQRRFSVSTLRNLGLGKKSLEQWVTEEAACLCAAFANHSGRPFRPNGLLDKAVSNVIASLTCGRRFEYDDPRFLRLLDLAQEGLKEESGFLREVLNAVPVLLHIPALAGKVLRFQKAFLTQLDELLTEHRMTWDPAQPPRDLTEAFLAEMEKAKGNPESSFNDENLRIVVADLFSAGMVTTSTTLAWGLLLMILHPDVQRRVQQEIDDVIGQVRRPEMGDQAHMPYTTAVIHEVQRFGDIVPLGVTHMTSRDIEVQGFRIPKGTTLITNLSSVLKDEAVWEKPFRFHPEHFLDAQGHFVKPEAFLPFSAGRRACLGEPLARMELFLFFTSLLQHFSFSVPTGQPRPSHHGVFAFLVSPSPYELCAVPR
In experiment [7] the target is T1, Cytochrome P450 3A4. Kind of experiment: Inhibition of CYP3A4 using DBF as substrate.

This passage reports IC50 results from ChEMBL document CHEMBL1833940, “Discovery of 3-(2,6-dichloro-3,5-dimethoxy-phenyl)-1-{6-[4-(4-ethyl-piperazin-1-yl)-phenylamino]-pyrimidin-4-yl}-1-methyl-urea (NVP-BGJ398), a potent and selective inhibitor of the fibroblast growth factor receptor family of receptor tyrosine kinase” (J Med Chem, 2011).

Chain of Cytochrome P450 2C19 (P33261 whole entry): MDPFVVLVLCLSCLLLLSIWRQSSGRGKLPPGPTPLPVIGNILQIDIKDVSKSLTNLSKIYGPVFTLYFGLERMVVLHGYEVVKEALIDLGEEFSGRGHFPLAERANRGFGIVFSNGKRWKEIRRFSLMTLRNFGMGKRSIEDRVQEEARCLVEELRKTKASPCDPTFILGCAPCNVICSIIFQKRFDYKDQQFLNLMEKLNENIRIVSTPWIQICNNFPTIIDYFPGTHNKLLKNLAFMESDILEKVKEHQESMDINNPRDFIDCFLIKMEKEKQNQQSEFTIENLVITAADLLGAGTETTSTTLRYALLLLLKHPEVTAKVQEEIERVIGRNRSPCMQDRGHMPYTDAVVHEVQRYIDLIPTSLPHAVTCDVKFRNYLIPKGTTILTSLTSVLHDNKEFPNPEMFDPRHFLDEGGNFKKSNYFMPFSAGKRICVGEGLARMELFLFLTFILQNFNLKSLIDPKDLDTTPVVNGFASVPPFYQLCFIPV
Chain of Cytochrome P450 2C9 (P11712 whole entry, canonical isoform): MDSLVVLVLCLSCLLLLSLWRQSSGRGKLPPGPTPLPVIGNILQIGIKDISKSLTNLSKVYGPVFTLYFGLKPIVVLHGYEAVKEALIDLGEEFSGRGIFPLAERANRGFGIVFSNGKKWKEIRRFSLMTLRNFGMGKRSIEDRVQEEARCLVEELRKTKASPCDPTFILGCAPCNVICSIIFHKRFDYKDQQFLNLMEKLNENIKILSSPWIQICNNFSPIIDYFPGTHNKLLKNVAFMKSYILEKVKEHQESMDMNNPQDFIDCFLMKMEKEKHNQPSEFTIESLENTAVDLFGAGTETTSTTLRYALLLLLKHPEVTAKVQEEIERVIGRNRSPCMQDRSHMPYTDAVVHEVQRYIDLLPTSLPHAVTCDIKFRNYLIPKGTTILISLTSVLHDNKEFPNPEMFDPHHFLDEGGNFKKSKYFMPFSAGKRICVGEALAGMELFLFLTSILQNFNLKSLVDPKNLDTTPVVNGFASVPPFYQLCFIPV

Consider `COc1ccc(Cl)c(NC(=O)Nc2cc(Nc3ccc(N4CCN(C)CC4)cc3)ncn2)c1`, for which the IC50 in experiment [1] came to 2220 nM.

In turn, `COc1ccc(Cl)c(NC(=O)Nc2cc(Nc3ccc(N4CCN(C)CC4)cc3)ncn2)c1Cl` came in with a half-inhibitory concentration (IC50) in experiment [1] of 126 nM.

`CCN(C(=O)Nc1cc(OC)cc(OC)c1Cl)c1cc(Nc2ccc(N3CCN(C)CC3)cc2)ncn1`: the IC50 in experiment [1] came to 750 nM.

`COc1cc(OC)c(Cl)c(NC(=O)N(C)c2cc(Nc3ccc(CCCN(C)C)cc3)ncn2)c1Cl`: the IC50 in experiment [1] was 27 nM; in experiment [2], > 10000 nM; in experiment [3], 1000 nM; in experiment [4], 3600 nM; in experiment [5], > 10000 nM; in experiment [6] it was > 10000 nM. Moreover, in experiment [7], the IC50 is > 10000 nM.

In turn, `COc1cc(NC(=O)Nc2cc(Nc3ccc(N4CCN(C)CC4)cc3)ncn2)c(Cl)c(OC)c1` showed an IC50 in experiment [1] of 832 nM.

As to `COc1cc(OC)c(Cl)c(NC(=O)N(C)c2cc(Nc3cccc(CN(C)C)c3)ncn2)c1Cl`, the 50% inhibitory concentration (IC50) in experiment [1] is 11 nM; in experiment [2], > 10000 nM; in experiment [4], 1400 nM; in experiment [5], > 10000 nM; in experiment [6], > 10000 nM.

`COc1ccc(Cl)c(NC(=O)N(C)c2cc(Nc3ccc(N4CCN(C)CC4)cc3)ncn2)c1Cl` had an IC50 in experiment [1] of 118 nM.

Regarding `COc1cc(OC)c(Cl)c(NC(=O)N(C)c2cc(Nc3cccc(N4CCN(C)CC4)c3)ncn2)c1Cl`, the IC50 in experiment [1] was 2 nM; in experiment [2], 1700 nM; in experiment [3], 1100 nM; in experiment [4] it was 900 nM; in experiment [5], > 10000 nM; in experiment [6], > 10000 nM. In addition, in experiment [7], the IC50 was > 10000 nM.

As for `CCN1CCC(c2ccc(Nc3cc(N(C)C(=O)Nc4c(Cl)c(OC)cc(OC)c4Cl)ncn3)cc2)CC1`, the IC50 was 14 nM in experiment [1]; 4000 nM in experiment [2]; 1200 nM in experiment [3]; 1100 nM in experiment [4]; > 10000 nM in experiment [5]; > 10000 nM in experiment [6]. The same molecule registered a half-maximal inhibitory concentration (IC50) in experiment [7] of 6000 nM.

Consider `COc1cc(NC(=O)N(C)c2cc(Nc3ccc(N4CCN(C)CC4)cc3)ncn2)cc(OC)c1`, for which half-maximal inhibition in experiment [1] (IC50) required 1510 nM.

Take `COc1cc(OC)c(Cl)c(NC(=O)N(C)c2cc(Nc3cccc(CN4CCN(C)CC4)c3)ncn2)c1Cl`: the IC50 was 14 nM in experiment [1]; > 10000 nM in experiment [2]; 500 nM in experiment [3]; 300 nM in experiment [4]; 7000 nM in experiment [5]; > 10000 nM in experiment [6]. For the same molecule, in experiment [7], the IC50 is > 10000 nM.

Take `COc1cc(OC)c(Cl)c(NC(=O)N(C)c2cc(Nc3ccc(OCCN4CCCC4)cc3)ncn2)c1Cl`: the IC50 is 28 nM in experiment [1]; > 10000 nM in experiment [2]; > 10000 nM in experiment [3]; > 10000 nM in experiment [4]; > 10000 nM in experiment [5]; > 10000 nM in experiment [6]. The midpoint of inhibition in experiment [7], the IC50, lay at 2500 nM.

Take `COc1cc(NC(=O)N(C)c2cc(Nc3ccc(N4CCN(C)CC4)cc3)ncn2)c(Cl)c(OC)c1`: the midpoint of inhibition in experiment [1], the IC50, lay at 635 nM.
